The entries come from a sample that favours hits as a whole.
T cruzi repl – inhibitors of intracellular T. cruzi growth, primary screen, luminescence, NIH3T3 host cells | T. cruzi beta-gal in NIH3T3, 90 h | inhibition, % (test concentration not listed) | actives 1.4% (n = 300,000);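 active = mean inhibition across valid replicates above about 55%, limit read from the data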;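 note: signal also drops with host cell toxicity which is not excluded here; higher percent means less beta-gal luminescence so fewer parasites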
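System: Mouse NIH/3T3 fibroblasts infected with β-gal-expressing T. cruzi Tulahuen C4 | Quantity: NIH/3T3 cells, 5,000 per well | Reagent: 5000 reporter trypomastigotes per well | Dosing: Compound pinned at 50 nL/well, DMSO | Schedule: 3 h host attachment, then at least 90 h co-culture | Detection: GalScreen luminescence, 60 min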
Lmaj promast – Leishmania major promastigote growth inhibition, primary screen | inhibition, % at 10 µM | AID 1063, 2008 | actives 9% (n = 200,000) | Leishmania major promastigotes, resazurin fluorescence viability; in the data active = inhibition above about 50%;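 note: promastigotes grown with compound for 44 hours at 28 °C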
Dynein cargo inh – inhibitors of GR-EGFP nuclear translocation, primary screen, dynein cargo transport inhibitor project, imaging, high-content, 3617.4 mouse cells | test concentration mostly 20 µM; stimulated with dexamethasone, 1 µM; hits give low values | actives 0.47% (n = 220,000) | z-score, hits read low;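 active = plate z-score of nuclear minus cytoplasmic receptor signal below a set negative limit, without overly bright fluorescence or cell loss, cut at about -3.5 in these data, passing the limit was not always enough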;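 note: z-score of nuclear minus cytoplasmic ring GR-EGFP intensity difference per well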
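Buffer or medium: tet-free medium with charcoal-stripped serum / Also added: dexamethasone agonist, 1.0 µM final, for 30 min / Timing: induction 48 h, compound 1 h, agonist 30 min / Measured by: high-content fluorescence imaging after fixation / Read-out: nuclear-to-cytoplasmic GR-EGFP distribution per well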
CHOP UPR activ – activators of apoptotic CHOP UPR arm, primary screen, cell-based, CHO-CHOP luciferase reporter, luminescence, uHTS; UPR activation; percent of tunicamycin response over DMSO baseline; activation, % at 10 µM; actives 0.34% (n = 330,000); AID 449763, 2010;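 active = at 10 µM dose, activation of 40% or more, normalized to positive control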
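assay system = CHO CHOP reporter cells | amount = 500 CHO-CHOP cells per well | buffer or medium = F12 with 10% FBS | incubation = 16-18 h cell attachment, then 6 h compound exposure, 37 °C | detection = luminescence read with Steady-Glo | read-out = percent activation relative to tunicamycin control | controls = tunicamycin high control, DMSO low control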
XBP1 UPR activ – activators of adaptive XBP1 UPR arm, primary screen, cell-based, CHO-XBP1 luciferase reporter, luminescence, uHTS. IRE1-XBP1 UPR activation; percent of tunicamycin response, DMSO as zero. activation, % at 20 µM. actives 0.33% (n = 330,000);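 active = versus positive control, 20 µM dose yields 30% or more activation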
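assay system = CHO-XBP1 luciferase reporter cells | amount = 1000 cells/well | buffer or medium = F12 plus 10% FBS | compound dosing = single point, 20 µM final compound, 1% DMSO | incubation = 16-18 h cell attachment at 37 °C, then 6 h compound exposure | detection = Steady-Glo luminescence read | controls = tunicamycin 10 µg/mL and vehicle-only wells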
CHOP inh – inhibitors of CHOP promoter induction, primary screen, cell-based, unfolded protein response, luciferase reporter | CHO-K1 CHOP-promoter luciferase, tunicamycin-induced, 15-18 h | inhibition, % at 10 µM | actives 3.8% (n = 220,000);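 active = compounds that reduced the stress-induced luciferase reporter signal by more than about 70% of percent inhibition, limit read from the data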
Each line names hits and unclear results; the compound was inactive in the other large screens.

CCC(C)NCCOc1cccc(Br)c1 (configuration not stated)	none
O=C(NC(=S)Nc1ccc(N2CCOCC2)c(Cl)c1)C(c1ccccc1)c1ccccc1	none
CCN(CC(=O)NCC1CCCO1)S(=O)(=O)c1ccc2ccccc2c1 (configuration not stated)	none (no result: Lmaj promast, Dynein cargo inh, CHOP inh)
Cc1cnc(NC(=O)CN2CCN(c3ccccn3)CC2)s1	CHOP inh 74
CCN(CC)S(=O)(=O)c1ccc(C)c(NC(=O)COC(=O)C=C(C)C)c1	none (no result: Lmaj promast)
COC(=O)c1ccc(Oc2c(C)oc3c(CN4CCN(C)CC4)c(O)ccc3c2=O)cc1	Lmaj promast 100 (no result: CHOP inh)
COc1ccc([N+](=O)[O-])cc1NC(=O)COC(=O)c1ccccc1C(=O)c1ccccc1	Lmaj promast 92
CN(c1cccc(NC(=O)CN(c2ccc(C34CC5CC(CC(C5)C3)C4)cc2)S(C)(=O)=O)c1)S(C)(=O)=O	T cruzi repl 65, Lmaj promast 90
COC(=O)C1=C(N)N(c2ccccc2C(F)(F)F)C2=C(C(=O)CCC2)C1c1ccc2c(c1)OCO2 (configuration not stated)	T cruzi repl 55.9
Cc1cc(C)c2c(N)c(C(=O)c3ccc(Cl)cc3)sc2n1	Lmaj promast 71
O=C(c1ccccc1)c1ccc(N2CCOCC2)c(NC(=O)c2ccco2)c1	Lmaj promast 63.7
CCN1CCN(Cc2c(O)ccc3c(=O)c(-c4ccc(OC)c(OC)c4)c(C)oc23)CC1	Lmaj promast 100 (no result: CHOP inh)
O=C(O)c1cc2c([nH]c1=O)CCCC2	none (no result: CHOP inh)
CCCC1CCc2c(c3ccccc3[nH]c2=O)O1 (configuration not stated)	CHOP inh 76
CC(=C/c1ccco1)/C=N/NC(=O)CSc1nnc(SCc2ccc(C)cc2)s1	CHOP inh 80
Cn1c(NCCCN2CCOCC2)nc2c1c(=O)n(Cc1ccc(Cl)cc1)c(=O)n2C	Lmaj promast 74
CN1CCc2c(sc3c2C(=O)NC(c2cn(Cc4ccccc4)c4ccccc24)N3)C1 (configuration not stated)	Lmaj promast 100, CHOP inh 79
CN(C(=O)COC(=O)c1cc(S(=O)(=O)N2CCCCC2)ccc1Cl)c1ccccc1	none (no result: T cruzi repl, Lmaj promast, Dynein cargo inh, CHOP inh)
Cc1ccc(CNC(=O)CNC(=S)N(Cc2ccccc2)Cc2cccnc2)cc1	Lmaj promast 96.6
C/C(=N/NC(=O)c1cc(C)[nH]n1)c1ccncc1	none (no result: Lmaj promast, Dynein cargo inh, CHOP inh)
Cc1cccc(N(C(=O)CCC(=O)Nc2cc(C)on2)C(C(=O)NC2CCCC2)c2ccccc2)c1 (configuration not stated)	none (no result: Lmaj promast, Dynein cargo inh, CHOP inh)
CCOC(=O)C1=C(c2ccccc2)N=c2s/c(=C\c3cc(OC)c(OC)c(OC)c3)c(=O)n2C1c1cccs1 (configuration not stated)	T cruzi repl 63
CC(C)OC(=O)c1ccc(NC(=O)Cn2c(-c3nonc3N)nc3ccccc32)cc1	Lmaj promast 51
c1ccc(COc2cccc(CNCc3cccs3)c2)cc1	Lmaj promast 98
C(#Cc1ccccc1)C[N+]1(CC#Cc2cccc3ccccc23)CCCC1	Lmaj promast 100
COc1cccc(/C=N/NC(=O)c2cc(C34CC5CC(CC(C5)C3)C4)[nH]n2)c1	Lmaj promast 89
CN(C)/C=C(/C#N)C(=O)c1cccc(Oc2ccc(C(C)(C)C)cc2)c1	CHOP inh 93
CC1=CC(C#N)(C#N)C(C#N)(C#N)C(c2ccccc2)N1 (configuration not stated)	none
C[C@@H]1O[C@@H](O[C@@H]2C(=O)c3c(O)cc(O)cc3O[C@H]2c2ccc(O)c(O)c2)[C@H](O)[C@H](O)[C@H]1O	none (no result: T cruzi repl, Lmaj promast, Dynein cargo inh, CHOP inh)
Cc1ccc(-c2nn(-c3ccccc3)cc2CSC(=N)N)cc1	Lmaj promast 100
COCCCNC(=O)N1c2ccccc2Sc2ccccc21	none (no result: Lmaj promast, Dynein cargo inh, CHOP inh)
O=C(NC(CO)C(O)c1ccc([N+](=O)[O-])cc1)C(Cl)Cl (configuration not stated)	none
Cc1ccc(Nc2nc(Nc3ccc(C)cc3)nc(SC3=NCCS3)n2)cc1	CHOP inh 90
CN(Cc1ccccc1)C(=O)c1oc(=O)c2ccccc2c1-c1ccccc1	Lmaj promast 55
COc1ccc(C(CC(=O)NCc2ccccc2)C(C)C)cc1 (configuration not stated)	none (no result: T cruzi repl, Lmaj promast)
COc1cccc(/C=C/C(=O)NNC(=O)c2ccncc2)c1OC	none (no result: T cruzi repl, Lmaj promast, Dynein cargo inh, CHOP inh)
O=C(NCC1(N2CCCCC2)CCCCC1)c1cccc(S(=O)(=O)Nc2ccc(F)cc2)c1	none (no result: T cruzi repl, Lmaj promast, Dynein cargo inh, CHOP inh)
COCCn1c(SCc2cccc(F)c2)nc2cc(C(=O)OC)ccc2c1=O	none (no result: Lmaj promast, Dynein cargo inh, CHOP inh)
CCOc1ccc(OCC)c(-c2c(=O)n(OCc3ccccc3C(=O)OC)c3ccccc3[n+]2[O-])c1	Lmaj promast 79
COc1cccc(CNC(=O)CSc2nc(=O)n(Cc3ccncc3)c3c2CCC3)c1	none (no result: Lmaj promast, Dynein cargo inh, CHOP inh)
CCOC(=O)c1nnn(-c2nc(OC)nc(N3CCCCC3)n2)c1-c1ccccc1	none (no result: T cruzi repl, CHOP UPR activ, XBP1 UPR activ)
Cc1cc(C)c2oc(=O)cc(CN3CCCCC3)c2c1	none (no result: Lmaj promast, Dynein cargo inh, CHOP inh)
CC(C)CN(CC(C)C)CC(O)COc1ccccc1Br (configuration not stated)	CHOP inh 85
COc1ccc(NS(=O)(=O)c2cc(NC(=O)c3cccs3)ccc2N2CCCC2)cc1	none
COCCCn1c(C)cc(C(=O)COC(=O)C23CC4CC(CC(O)(C4)C2)C3)c1C	none (no result: T cruzi repl, Lmaj promast, Dynein cargo inh, CHOP inh)
O=C(NC1C2CCCC1CN(C1CC1)C2)c1ccc(Cl)cc1 (configuration not stated)	none (no result: Lmaj promast, Dynein cargo inh, CHOP inh)
CN(C)C(=O)CSc1nc(-c2ccccc2)nc2c1CCCC2	none
CCOc1ccc(NC(=O)C(CC)NC(=O)c2ccccc2CO)cc1 (configuration not stated)	CHOP inh 76
Cc1ccc(C)c(Oc2ccc(S(=O)(=O)N3CCN(C)CC3)cn2)c1	T cruzi repl 55.1 (no result: Lmaj promast, Dynein cargo inh, CHOP inh)
CCOc1nc(NC2CCCCC2)nc(NC(C)(C)C)n1	Lmaj promast 78.5
O=c1[nH]c(N/N=C\c2ccc(F)cc2)nc2ccccc12	Lmaj promast 64.6
CCOC(=O)N1CCN(S(=O)(=O)c2ccc(C(=O)Nc3ccc4c(c3)C(=O)NC4=O)cc2)CC1	Lmaj promast 55.6
Cc1c(NC(=O)c2cccs2)c(=O)n(-c2ccccc2)n1C	none
COc1ccccc1N1CCN(S(=O)(=O)CCNC(=O)C23CC4CC(CC(C4)C2)C3)CC1	none (no result: Lmaj promast, Dynein cargo inh, CHOP inh)
COc1cccc(/C=N/n2c(N)c(S(=O)(=O)c3cccs3)c3nc4ccccc4nc32)c1OC	none
CN1CCN(S(=O)(=O)c2ccc3c(c2)oc(=O)n3C)CC1	none (no result: Lmaj promast, Dynein cargo inh, CHOP inh)
Cc1sc(-n2c(C)cc(/C=N/n3cnnc3)c2C)c(C#N)c1C	Lmaj promast 77
CCC(C)NCCOc1ccc(C(C)(C)c2ccccc2)cc1 (configuration not stated)	T cruzi repl 65, Lmaj promast 100
Cc1[nH]n(-c2ccc(F)cc2)c(=O)c1/C=N/c1sc2c(c1C#N)CCCC2	CHOP inh 90.4
O=C(Nc1ccc2[nH]c(=O)[nH]c2c1)c1ccc([N+](=O)[O-])o1	none (no result: T cruzi repl, Lmaj promast, Dynein cargo inh, CHOP inh)
Cn1nc([N+](=O)[O-])nc1Oc1ccc(C(C)(C)C)cc1	T cruzi repl 64
